# The source made the active and inactive calls. No cut-off for these calls is given here.
# Experiments:
# [1] = system: Staphylococcus aureus; assay: Antibacterial activity against methicillin-resistant Staphylococcus aureus A960649 after 24 hrs by microbroth dilution method; format: functional; conditions: A960649, 24 h
# Outline: (§1)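 Mueller-Hinton broth cultures grown at 37 °C with shaking to log phase, pelleted, resuspended in 0.85% saline to OD625 0.1. Broth microdilution per CLSI guidelines, final inoculum 5 × 10^5 CFU/mL, in triplicate, 24 h at 37 °C. Growth read as OD625. MIC is the lowest concentration giving complete growth inhibition versus untreated controls.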
# [2] = system: Staphylococcus aureus; assay: Antibacterial activity against Staphylococcus aureus ATCC 33591 after 24 hrs by microbroth dilution method; format: functional; conditions: ATCC 33591, 24 h
# Outline: (§2)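 Microbroth dilution per CLSI guidelines. Organisms grown in Mueller−Hinton broth at 37 °C with shaking to log phase, pelleted, resuspended in 0.85% saline to OD625 0.1. Final inoculum 5 × 10^5 CFU/mL; triplicate; 24 h at 37 °C. OD625 read; MIC = lowest concentration completely inhibiting growth versus untreated controls.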
# [3] = system: Staphylococcus aureus; assay: Antibacterial activity against methicillin-resistant Staphylococcus aureus 33591 after 24 hrs by microbroth dilution method; format: functional; conditions: Staphylococcus aureus, 33591, 24 h; outline: as §1
# [4] = system: Klebsiella pneumoniae; assay: Antibacterial activity against Klebsiella pneumoniae NR15410 after 24 hrs by microbroth dilution method; format: functional; conditions: NR15410, 24 h; outline: as §2
# [5] = system: Shigella flexneri; assay: Antibacterial activity against Shigella flexneri 2457NR517 after 24 hrs by microbroth dilution method; format: functional; conditions: 2457NR517, 24 h; outline: as §1
# [6] = system: Enterobacter cloacae; assay: Antibacterial activity against Enterobacter cloacae ATCC 13047 after 24 hrs by microbroth dilution method; format: functional; conditions: ATCC 13047, 24 h; outline: as §2
# [7] = system: Enterococcus faecalis; assay: Antibacterial activity against Enterococcus faecalis ATCC 29212 after 24 hrs by microbroth dilution method; format: functional; conditions: ATCC 29212, 24 h; outline: as §2
# [8] = system: Escherichia coli; assay: Antibacterial activity against Escherichia coli K-12 after 24 hrs by microbroth dilution method; format: functional; conditions: K-12, 24 h; outline: as §2
# [9] = system: Staphylococcus aureus; assay: Antibacterial activity against Staphylococcus aureus ATCC 29213 after 24 hrs by microbroth dilution method; format: functional; conditions: ATCC 29213, 24 h; outline: as §2
# [10] = system: Escherichia coli; assay: Antibacterial activity against Escherichia coli ATCC 25922 after 24 hrs by microbroth dilution method; format: functional; conditions: ATCC 25922, 24 h; outline: as §2
# [11] = Binding affinity to dA60.dT60 B-DNA duplex (unknown origin) assessed as induction of biphasic transition at <5 uM by UV-vis spectrophotometric analysis
# [12] = system: Citrobacter freundii; assay: Antibacterial activity against Citrobacter freundii 4747CFAA after 24 hrs by microbroth dilution method; format: functional; outline: as §2
# [13] = system: Staphylococcus epidermidis; assay: Antibacterial activity against Staphylococcus epidermidis ATCC 12384 after 24 hrs by microbroth dilution method; format: functional; conditions: ATCC 12384, 24 h; outline: as §2
# [14] = system: Enterococcus faecium; assay: Antibacterial activity against Enterococcus faecium BM4105RF after 24 hrs by microbroth dilution method; format: functional; outline: as §1
# [15] = Binding affinity to dA60.dT60 B-DNA duplex (unknown origin) assessed as change in melting temperature at 10 uM by UV-vis spectrophotometric analysis
# Outline: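 UV melting of dA60·dT60 at 1 μM/duplex with compound at 10 μM. Buffer 10 mM sodium cacodylate, 0.1 mM EDTA, 100 mM NaCl, pH 7.0; duplex pre-annealed from 95 °C. Compound stocks in DMSO diluted into buffer. Heating at 0.2 °C/min, monitored at 260 nm, points every 1.0 °C; Tm taken from derivatives.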
# [16] = system: Acinetobacter baumannii; assay: Antibacterial activity against Acinetobacter baumannii ATCC 19606 after 24 hrs by microbroth dilution method; format: functional; conditions: ATCC 19606 = CIP 70.34 = JCM 6841, 24 h; outline: as §2
# [17] = system: Pseudomonas aeruginosa; assay: Antibacterial activity against Pseudomonas aeruginosa ATCC 27853 after 24 hrs by microbroth dilution method; format: functional; conditions: ATCC 27853, 24 h; outline: as §2
Structure (SMILES),MIC [1] [µg/mL],MIC [2] [µg/mL],MIC [3] [µg/mL],MIC [4] [µg/mL],MIC [5] [µg/mL],MIC [6] [µg/mL],MIC [7] [µg/mL],MIC [8] [µg/mL],MIC [9] [µg/mL],MIC [10] [µg/mL],Activity [11],MIC [12] [µg/mL],MIC [13] [µg/mL],MIC [14] [µg/mL],ΔTm [15] [°C],MIC [16] [µg/mL],MIC [17] [µg/mL]
CN1CCN(c2ccc3nc(-c4ccc(OCCCN)cc4)[nH]c3c2)CC1,> 32,> 32,> 32,> 32,> 32,> 32,> 32,> 32,> 32,> 32,Active,> 32,> 32,> 32,3.3,> 32,> 32
C#CCOc1ccc(-c2nc3ccc(N4CCN(C)CC4)cc3[nH]2)cc1,> 32,16 to 32,> 32,> 32,> 32,> 32,16 to 32,16,≥ 32,16,Active,> 32,> 32,> 32,2.6,> 32,16
CN1CCN(c2ccc3nc(-c4ccc(OCCCNC(=O)OC(C)(C)C)cc4)[nH]c3c2)CC1,> 32,16 to 32,> 32,> 32,> 32,> 32,16 to 32,16,16 to 32,16,Active,> 32,> 32,> 32,1,> 32,16
CN1CCN(c2ccc3nc(-c4ccc(OCc5cn(CCN=[N+]=[N-])nn5)cc4)[nH]c3c2)CC1,> 32,16 to 32,> 32,> 32,> 32,> 32,16 to 32,16,16 to 32,16,Active,> 32,> 32,> 32,1.2,> 32,16
C#CCCCCCCc1cn(CCOc2ccc(-c3nc4ccc(N5CCN(C)CC5)cc4[nH]3)cc2)nn1,–,16 to 32,–,> 32,> 32,> 32,16 to 32,16,16 to 32,16,Active,> 32,> 32,> 32,0.5,> 32,16
C#Cc1ccc(-c2cn(CCOc3ccc(-c4nc5ccc(N6CCN(C)CC6)cc5[nH]4)cc3)nn2)cc1,> 32,16,> 32,> 32,> 32,> 32,16 to 32,16,16 to 32,16,Active,> 32,> 32,> 32,1.9,> 32,16
CN1CCN(c2cc(C(=O)O)c3nc(-c4ccc(O)cc4)[nH]c3c2)CC1,–,> 32,–,–,–,–,> 32,> 32,> 32,> 32,Active,–,–,–,0,–,> 32
CCOc1ccc(-c2nc3ccc(N4CCN(C)CC4)cc3[nH]2)cc1,> 32,16 to 32,> 32,> 32,> 32,> 32,16,16,16 to 32,16,Active,> 32,> 32,> 32,1.7,> 32,16
C#CCOCCCCCCOc1ccc(-c2nc3ccc(N4CCN(C)CC4)cc3[nH]2)cc1,> 32,16 to 32,> 32,> 32,> 32,> 32,16 to 32,16,16 to 32,16,Active,> 32,> 32,> 32,1.4,> 32,16
CN1CCN(c2ccc3nc(-c4ccc(OCCN=[N+]=[N-])cc4)[nH]c3c2)CC1,> 32,16 to 32,> 32,> 32,> 32,> 32,16 to 32,16,≥ 32,16,Active,> 32,> 32,> 32,1.9,> 32,16
Oc1ccc(-c2nc3ccccc3[nH]2)cc1,> 32,16 to 32,> 32,> 32,> 32,> 32,16,16,16 to 32,16,Active,> 32,> 32,> 32,0,16 to 32,16
